INS-1E rescue: preserves ATP levels in cytokine-treated INS-1E cells; INS-1E cytokine-induced death, ATP luminescence, 48 h; normalised: neutral wells 0, positive control 100; protection from cytokine-induced ATP loss, % at 10 µM; 20,000 compounds, 0.1% hits; AID 488910;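 active = mean replicate protection from cytokine-induced ATP loss at least 50% and at least 75% of replicates each reaching 50%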
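Test system: INS-1E rat cells | Quantity: 8000 cells per well | Medium: Phenol-red-free RPMI with 5% fetal bovine serum | Reagent: Cytokine cocktail of IFN-γ, TNF-α and IL-1β | Doses: One compound concentration, pin transfer | Timing: 48 h co-treatment, 10 min post-lysis read | Technique: Luminescent ATP assay (CellTiter-Glo)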
A1 apoptosis 2: compounds inhibiting A1, read as caspase activation | MEF A1-2A-BIM cells, caspase-Glo luminescence, 3 h; percent of clofoctol response, DMSO zero | caspase activation, % (test concentration not listed) | 24,000 tested, under 10 active | AID 2465; in the data active = caspase activation above about 5.9%
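Material: A1-2A-BIM-expressing MEF cells. Buffer or medium: RPMI-1640 plus 10% FBS. Incubation: cells settled overnight, compound exposure 3 h at 37 °C, 5% CO2. Signal: Caspase-Glo 3/7 luminescence, 1 h at room temperature.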
T cruzi intra: inhibitors of intracellular Trypanosoma cruzi | AID 651903 | activity score (inhibition), % at 5.01 µM | intracellular Trypanosoma cruzi in host cells, plate reader | 22,000 compounds, 4.9% hits; in the data active = activity score above about 55%;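 note: parasites and compound incubated about four days before reading; 0% = median of neutral control wells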
Starred values were filed as active, the others as inactive; ? = inconclusive; . = not tested or not shown. The full list was thinned out, with hits kept by preference.

SMILES	INS-1E rescue	A1 apoptosis 2	T cruzi intra
C[C@H](CO)N1C[C@H](C)[C@@H](CN(C)Cc2ccc3c(c2)OCO3)Oc2ccc(NC(=O)Nc3ccc4c(c3)OCO4)cc2CC1=O	.	-1	.
COc1ccc(NC(=O)Nc2ccc3c(c2)CC(=O)N([C@@H](C)CO)C[C@H](C)[C@H](CN(C)Cc2ccc(Cl)c(Cl)c2)O3)cc1	-45	.	64*
COc1ccc(S(=O)(=O)Nc2ccc3c(c2)CC(=O)N([C@H](C)CO)C[C@@H](C)[C@H](CN(C)CC2CCCCC2)O3)cc1	-9	-1	59*
O=C(N/N=C/c1ccc(F)c(Oc2ccccc2)c1)c1ccccc1O	0	-5	-3
C[C@@H]1CCCCO[C@H](CN(C)C(=O)Nc2ccc(C(F)(F)F)cc2)[C@@H](C)CN([C@H](C)CO)C(=O)c2cc(NC(=O)C3CCCCC3)ccc2O1	-28	.	72*
C[C@@H]1CCCCO[C@@H](CN(C)Cc2ccc(C(F)(F)F)cc2)[C@@H](C)CN([C@H](C)CO)C(=O)c2cc(NC(=O)NC3CCCCC3)ccc2O1	-22	0	65*
C[C@@H]1CN([C@H](C)CO)C(=O)c2cccc(NC(=O)c3ccc(-c4nccs4)cc3)c2O[C@H]1CN(C)C(=O)Nc1ccc(C(F)(F)F)cc1	-4	.	77*
COc1cc(O)cc(OC)c1/C=N/NC(=O)CCCCC(=O)NO	15	.	-15
C[C@@H]1CCCCO[C@H](CN(C)Cc2ccc(C(F)(F)F)cc2)[C@@H](C)CN([C@H](C)CO)C(=O)c2cc(NC(=O)NC3CCCCC3)ccc2O1	-14	.	44
C[C@@H]1CCCCO[C@@H](CN(C)C(=O)Nc2ccc3c(c2)OCO3)[C@@H](C)CN([C@@H](C)CO)C(=O)c2cc(NC(=O)Nc3ccc(C(F)(F)F)cc3)ccc2O1	.	0	.
C[C@@H]1CN([C@H](C)CO)C(=O)c2cccc(NC(=O)c3ccncc3)c2O[C@@H]1CN(C)CC1CCCCC1	-11	0	12
O=C(N/N=C/c1cn(S(=O)(=O)c2ccccc2)c2ccccc12)c1ccccc1O	-25	.	-9
CC(C)NC(=O)N(C)C[C@H]1OCCCC[C@H](C)Oc2ccc(NS(=O)(=O)c3ccc(Cl)cc3)cc2C(=O)N([C@@H](C)CO)C[C@@H]1C	.	0	.
C[C@H](CO)N1C[C@H](C)[C@H](CN(C)Cc2ccncc2)Oc2ncc(-c3cc4ccccc4o3)cc2C1=O	.	.	40
C[C@@H]1CN([C@H](C)CO)C(=O)Cc2cc(NC(=O)Nc3ccc4c(c3)OCO4)ccc2O[C@H]1CN(C)Cc1ccc(Cl)c(Cl)c1	-13	.	68*
O=C(O)CCCCCCC(=O)N/N=C/c1cc(Br)cs1	10	.	1
C[C@H](CO)N1C[C@H](C)[C@H](CN(C)C(=O)Nc2ccc(F)cc2)Oc2ccc(NC(=O)Cn3cnnn3)cc2CC1=O	4	0	-3
C[C@H](CO)N1C[C@H](C)[C@H](CN(C)Cc2cccc(C(F)(F)F)c2)Oc2ncc(-c3cccc(C(F)(F)F)c3)cc2C1=O	.	0	89*
C[C@H]1CN([C@@H](C)CO)C(=O)Cc2cc(NC(=O)Nc3ccc(C(F)(F)F)cc3)ccc2O[C@H]1CN(C)S(=O)(=O)c1cccs1	-9	-1	9
Cc1noc(C)c1S(=O)(=O)Nc1ccc2c(c1)C(=O)N([C@H](C)CO)C[C@H](C)[C@@H](CN(C)C(=O)Nc1ccc(C(F)(F)F)cc1)O2	4	.	7
C[C@@H]1CN([C@@H](C)CO)C(=O)c2cccc(NC(=O)NC3CCCCC3)c2O[C@@H]1CN(C)Cc1ccccc1	-33	0	-20
COc1ccc(/C=N/NC(=O)CCCCCC(=O)Nc2ccccc2O)cc1	8	0	6
O=C(CCCCC(=O)N/N=C/c1ccc2ccccc2c1)NO	73*	0	18
C[C@H](CO)N1C[C@H](C)[C@H](CN(C)Cc2ccc(-c3ccccc3)cc2)Oc2ccc(NC(=O)Nc3ccccc3)cc2CC1=O	-16	.	?
COc1ccc(CN(C)C[C@@H]2Oc3c(NC(=O)c4ccncc4)cccc3C(=O)N([C@H](C)CO)C[C@H]2C)cc1	4	1	76*
SMILES	INS-1E rescue	A1 apoptosis 2	T cruzi intra
Cn1cc(/C=N/NC(=O)CCCCCC(=O)NO)c2ccccc21	.	0	.
O=C1N(CCS(=O)(=O)c2ccccc2)c2ccccc2[C@H]2OC(c3ccc(OCCCO)cc3)=N[C@@]12CCS(=O)(=O)c1ccccc1	.	-1	.
C[C@H]1CN([C@@H](C)CO)C(=O)Cc2cc(NC(=O)Nc3ccc(C(F)(F)F)cc3)ccc2O[C@@H]1CN(C)S(=O)(=O)c1ccc(F)cc1	0	1	35
COc1ccc(Br)c(/C=N/NC(=O)c2ccc(C(=O)NO)cc2)c1	28	0	3
Cc1nc2cc(Br)ccc2c(=O)n1Cc1cccc(O)c1	.	-1	.
C[C@H]1CN([C@@H](C)CO)C(=O)c2cccc(NC(=O)Nc3cccc4ccccc34)c2O[C@H]1CN(C)Cc1ccc2c(c1)OCO2	-16	-1	65*
C[C@@H]1CN([C@@H](C)CO)C(=O)Cc2cc(NC(=O)Nc3cccc4ccccc34)ccc2O[C@@H]1CN(C)Cc1ccc(C(F)(F)F)cc1	-23	0	91*
C[C@H]1CN([C@@H](C)CO)C(=O)Cc2cc(NS(=O)(=O)c3cccs3)ccc2O[C@H]1CN(C)Cc1ccc(C(=O)Nc2ccccc2N)cc1	23	1	68*
C[C@@H]1CN([C@H](C)CO)C(=O)c2cccc(NC(=O)c3cnccn3)c2O[C@@H]1CN(C)Cc1ccc(Cl)c(Cl)c1	-20	0	26
C[C@H]1CN([C@@H](C)CO)C(=O)Cc2cc(NC(=O)Nc3ccc(C(F)(F)F)cc3)ccc2O[C@H]1CN(C)Cc1ccc(C(F)(F)F)cc1	-90	.	82*
NC(=O)COc1ccc(/C=N/NC(=O)CCCCCCC(=O)NO)cc1	.	0	.
C[C@H]1CN([C@@H](C)CO)C(=O)Cc2cc(NC(=O)Nc3ccc(C(F)(F)F)cc3)ccc2O[C@H]1CN(C)Cc1ccc(-c2ccccc2)cc1	-79	.	54
O=C1O[C@@H](c2ccccc2)[C@@H](c2ccccc2)N2[C@@H](c3ccc(OCCO)cc3)[C@]3(C(=O)Nc4ccc(C#CCCO)cc43)[C@@H](C(=O)NC[C@H](O)c3ccccc3)[C@H]12	.	0	.
COc1ccc(Br)cc1/C=N/NC(=O)CCCCCC(=O)Nc1ccccc1O	-5	0	11
C[C@@H]1CN([C@H](C)CO)C(=O)Cc2cc(NC(=O)CCCCCC(=O)Nc3ccccc3N)ccc2O[C@@H]1CN(C)C(=O)Nc1cccc2ccccc12	10	1	-37
C[C@H](CO)N1C[C@H](C)[C@H](CN(C)C(=O)Nc2ccc3c(c2)OCO3)Oc2ncc(C#CC(C)(C)O)cc2C1=O	-11	.	-12
COc1cc(/C=N/NC(=O)CCCCCC(=O)NO)ccc1O	.	-1	.
C[C@@H]1CN([C@H](C)CO)C(=O)Cc2cc(NC(=O)Nc3ccc4c(c3)OCO4)ccc2O[C@@H]1CN(C)Cc1ccc(Cl)c(Cl)c1	-32	0	74*
C[C@H]1CN([C@@H](C)CO)C(=O)c2cc(NS(=O)(=O)c3ccc(Cl)cc3)ccc2O[C@@H]1CN(C)Cc1ccc(C(F)(F)F)cc1	-23	-1	58*

Screening results deposited in PubChem by Broad Institute.
